Laboratory results taken from publication PMC6217806 (European journal of medicinal chemistry, 2018).

Key:
Type in all cases: cell-based
HIV-1 NL4-3 Nanoluc-sec = conditions: for SI, selectivity index, calculated as CC50/EC50: CC50 (MT4) / EC50 (HIV-1 in MT4)
[1] = CytoTox-Glo cytotoxicity assay in MT4 cells; conditions: human
[2] = system: T cell latent HIV-1 model JLat-A2; assay: FACS analysis of GFP-expressing J-Lat; conditions: JLat-A2, 10 and 50 nM, 72 h
Outline: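 J-Lat (A2) latently infected cells at 1×10⁶ cells/well, incubated with test compounds at various concentrations, 37 °C, 72 h. GFP-expressing cells scored by flow cytometry.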

[3] = Cytotoxicity against U937 cell; conditions: human, U937 cells
Outline: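 Cells cultured 3 days with test compound over a concentration range. Viability read by CytoTox-Glo cytotoxicity assay per manufacturer's protocol, same method as for MT4 cells. CC50 taken as the concentration giving 50% reduction in cell viability.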

Compound	SI, selectivity index, calculated as CC50/EC50 (HIV-1 NL4-3 Nanoluc-sec)	also measured
CC1=C[C@@H]2C(=O)[C@]3(C=C(C)[C@H](OC(=O)/C=C/c4ccccc4)[C@@]3(O)[C@@H]1O)[C@H](C)C[C@@H]1[C@H]2C1(C)C [Compound 13a, 3-(trans-Cinnamoyl)-20-deoxyingenol]	>45	
CCCCCCCCCCCC(=O)O[C@@]12C[C@@H](C)[C@]34C=C(C)[C@H](OC(=O)C(C)C(C)C)[C@@]3(O)[C@H](O)C(CO)=C[C@H](C4=O)[C@@H]1C2(C)C (some centres unmarked) [Compound 5, 3-O-(2,3-dimethylbutanoyl)-13-O-dodecanoylingenol]	>7500	
CCCCCCCC(=O)O[C@H]1C(C)=C[C@]23C(=O)[C@@H](C=C(C)[C@@H](O)[C@]12O)[C@H]1[C@@H](C[C@H]3C)C1(C)C [Compound 18, 3-Octanoyl-20-deoxyingenol]	>59.9	
C/C=C/C(=O)O[C@H]1C(C)=C[C@]23C(=O)[C@@H](C=C(C)[C@@H](O)[C@]12O)[C@H]1[C@@H](C[C@H]3C)C1(C)C [Compound 15a, 3-Crotonoyl-20-deoxyingenol]	>17	
C=C1[C@H](OC(=O)c2ccccc2)[C@H]2[C@@H](OC(C)=O)[C@](C)(O)[C@H](OC(C)=O)[C@]2(O)C(=O)[C@@H](C)[C@H]2O[C@@H]2C(C)(C)C(=O)[C@H](O)[C@H]1OC(=O)c1ccccc1 [Compound 7, kansuinin C]		anti-HIV activity (HIV-1 NL4-3 Nanoluc-sec; jatrophane diterpenoids isolated from E3-fraction): no anti-HIV activity
C/C=C(\C)C(=O)O[C@H]1C(C)=C[C@]23C(=O)[C@@H](C=C(C)[C@@H](O)[C@]12O)[C@H]1[C@@H](C[C@H]3C)C1(C)C [Compound 16, 3-Tigloyl-20-deoxyingenol]	>46	CC50 at 3 days [1]: > 9.7 µM
CC1=C[C@@H]2C(=O)[C@]3(C=C(C)[C@H](O)[C@@]3(O)[C@@H]1OC(=O)c1ccccc1)[C@H](C)C[C@@H]1[C@H]2C1(C)C [Compound 1, 5-O-benzoyl-20-deoxyingenol]	>216	
CC(=O)OCC1=C[C@@H]2C(=O)[C@]3(C=C(C)[C@H](O)[C@@]3(O)[C@@H]1O)[C@H](C)C[C@@H]1[C@H]2C1(C)C [Compound 4, ingenol monoacetate]	>10	
COc1ccc(C(=O)O[C@@H]2C(C)=C[C@@H]3C(=O)[C@]4(C=C(C)[C@H](O)[C@@]24O)[C@H](C)C[C@@H]2[C@H]3C2(C)C)cc1 [Compound 12b, 5-(p-methoxybenzoyl)-20-deoxyingenol]	>20	
COc1ccc(C(=O)O[C@H]2C(C)=C[C@]34C(=O)[C@@H](C=C(C)[C@@H](O)[C@]23O)[C@H]2[C@@H](C[C@H]4C)C2(C)C)cc1 [Compound 12a, 3-(p-Methoxybenzoyl)-20-deoxyingenol]	>64	
C/C=C/C(=O)O[C@@H]1C(C)=C[C@@H]2C(=O)[C@]3(C=C(C)[C@H](O)[C@@]13O)[C@H](C)C[C@@H]1[C@H]2C1(C)C [Compound 15b, 5-crotonoyl-20-deoxyingenol]	>16	
C/C=C(/C)C(=O)O[C@H]1C(C)=C[C@]23C(=O)[C@@H](C=C(CO)[C@@H](O)[C@]12O)[C@H]1[C@@H](C[C@H]3C)C1(C)C [Compound 22, 3-Angeloylingenol]	>2067	activation of green fluorescent protein (GFP) expression [2]: comparable potency
CCCCCCCCCCCC(=O)O[C@@]12C[C@@H](C)[C@]34C=C(C)[C@H](O)[C@@]3(O)[C@H](O)C(CO)=C[C@H](C4=O)[C@@H]1C2(C)C [Compound 11, 13-oxyingenol-13-dodecanoate]	>273	
CC1=C[C@]23C(=O)[C@@H](C=C(CO)[C@@H](O)[C@]2(O)[C@H]1OC(=O)c1ccc2ccccc2c1)[C@H]1[C@@H](C[C@H]3C)C1(C)C [Compound 23, 3-(2-Naphthoyl)ingenol]	>6153	activation of green fluorescent protein (GFP) expression [2]: comparable potency; CC50 at 3 days [3]: > 2 µM
C/C=C(/C)C(=O)O[C@H]1C(C)=C[C@]23C(=O)[C@@H](C=C(C)[C@@H](O)[C@]12O)[C@H]1[C@@H](C[C@H]3C)C1(C)C [Compound 17, 3-angeloyl-20-deoxyingenol]	>22.8	
CC1=C[C@@H]2C(=O)[C@]3(C=C(C)[C@H](OC(=O)c4ccc5ccccc5c4)[C@@]3(O)[C@@H]1O)[C@H](C)C[C@@H]1[C@H]2C1(C)C [Compound 14a, 3-(2-Naphthoyl)-20-deoxyingenol]	>543	
CC(=O)O[C@H]1C(C)=C[C@]23C(=O)[C@@H](C=C(C)[C@@H](OC(=O)c4ccccc4)[C@]12O)[C@H]1[C@@H](C[C@H]3C)C1(C)C [Compound 3, kansuiphorin C]	>23	
CC1=C[C@@H]2C(=O)[C@]3(C=C(C)[C@H](OC(=O)c4ccccc4)[C@@]3(O)[C@@H]1O)[C@H](C)C[C@@H]1[C@H]2C1(C)C [Compound 2, 3-O-benzoyl-20-deoxyingenol]	>302	
CC1=C[C@@H]2C(=O)[C@]3(C=C(C)[C@H](O)[C@@]3(O)[C@@H]1OC(=O)/C=C/c1ccccc1)[C@H](C)C[C@@H]1[C@H]2C1(C)C [Compound 13b, 5-(trans-cinnamoyl)-20-deoxyingenol]	>22	
